Active and inactive are the calls of the source. The rule behind the calls is not given here.
Columns and labels:
[1] = molecular target: T1, Proton-coupled folate transporter (Homo sapiens) (UniProt Q96NT5); assay: Inhibition of [3H]MTX uptake at human PCFT expressed in Chinese hamster R2/PCFT4 cells at 10 uM and pH 6.8 measured after 5 mins; type: cell-based
T1 sequence (whole entry): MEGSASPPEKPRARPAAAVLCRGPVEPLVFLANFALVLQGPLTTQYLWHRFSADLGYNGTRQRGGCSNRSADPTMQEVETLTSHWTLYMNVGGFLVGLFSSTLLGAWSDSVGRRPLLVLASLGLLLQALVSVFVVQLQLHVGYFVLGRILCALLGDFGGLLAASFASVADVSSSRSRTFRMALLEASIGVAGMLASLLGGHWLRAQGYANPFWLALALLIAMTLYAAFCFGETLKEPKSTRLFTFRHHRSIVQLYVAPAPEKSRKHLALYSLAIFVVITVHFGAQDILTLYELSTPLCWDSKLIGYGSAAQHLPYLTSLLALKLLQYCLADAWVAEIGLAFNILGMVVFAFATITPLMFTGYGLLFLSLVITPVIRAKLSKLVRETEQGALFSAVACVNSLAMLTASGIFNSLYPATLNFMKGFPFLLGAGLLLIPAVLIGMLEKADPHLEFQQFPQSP

[2] = molecular target: T2, Trifunctional purine biosynthetic protein adenosine-3 (Homo sapiens, UniProt P22102); assay: Inhibition of recombinant N-terminal 6His-tagged human GARFTase assessed as formation of 5,8-dideazafolate from 10-formyl-5,8-dideazafolic acid measured at every 15 seconds over 20 min by spectrophotometric analysis
T2 sequence (P22102 whole entry): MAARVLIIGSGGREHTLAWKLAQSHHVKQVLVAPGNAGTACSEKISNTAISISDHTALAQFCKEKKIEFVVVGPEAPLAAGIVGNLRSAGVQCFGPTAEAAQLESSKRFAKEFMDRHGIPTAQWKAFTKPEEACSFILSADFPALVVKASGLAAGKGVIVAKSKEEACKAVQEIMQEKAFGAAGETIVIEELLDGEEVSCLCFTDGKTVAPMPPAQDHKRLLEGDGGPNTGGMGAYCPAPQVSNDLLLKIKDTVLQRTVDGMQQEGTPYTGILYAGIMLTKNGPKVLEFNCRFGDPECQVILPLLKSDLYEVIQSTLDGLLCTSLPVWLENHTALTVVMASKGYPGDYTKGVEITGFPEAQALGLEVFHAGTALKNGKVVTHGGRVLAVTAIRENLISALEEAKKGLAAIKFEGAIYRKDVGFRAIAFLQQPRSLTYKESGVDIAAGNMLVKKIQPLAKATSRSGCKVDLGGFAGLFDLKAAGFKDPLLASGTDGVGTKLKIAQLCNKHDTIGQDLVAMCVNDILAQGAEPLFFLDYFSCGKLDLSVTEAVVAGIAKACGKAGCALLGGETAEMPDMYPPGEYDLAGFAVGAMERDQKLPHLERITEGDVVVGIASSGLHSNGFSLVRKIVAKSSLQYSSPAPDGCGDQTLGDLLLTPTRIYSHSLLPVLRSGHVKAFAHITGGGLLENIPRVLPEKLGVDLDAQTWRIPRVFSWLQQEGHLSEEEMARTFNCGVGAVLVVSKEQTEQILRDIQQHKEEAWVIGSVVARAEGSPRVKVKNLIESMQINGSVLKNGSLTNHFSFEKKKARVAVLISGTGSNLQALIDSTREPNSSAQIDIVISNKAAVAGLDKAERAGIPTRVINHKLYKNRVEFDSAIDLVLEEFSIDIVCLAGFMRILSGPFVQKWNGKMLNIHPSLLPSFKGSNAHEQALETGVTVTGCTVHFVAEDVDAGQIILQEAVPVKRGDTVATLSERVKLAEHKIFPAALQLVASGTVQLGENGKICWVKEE

KB = assay: Antiproliferative activity against human KB cells expressing human RFC/FR-alpha/PCFT assessed as reduction in cell viability measured after 96 hrs in presence of folic acid by Cell-Titer Blue fluorescence analysis; type: functional, cell-based
IGROV-1 [3] = assay: Antitumor activity against human IGROV1 cells xenografted into folate-deficient diet fed SCID mouse assessed as tumor growth at 150 mg/kg, iv administered […] post 2 days of tumor implantation measured on day 20 relative to control; type: functional
Summary of the method: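 Female NCR SCID mice (11 weeks old, ~20 g) are fed a folate-deficient diet from 14 days before implant. IGROV1 fragments (30–60 mg) are trocar-implanted subcutaneously in both flanks, and mice are randomised at 5/group. Tail-vein dosing starts on day 2: 28 mg/kg/inj Q3dx5, or 96 or 150 mg/kg/inj Q3dx4. Vehicle is 5% ethanol, 1% Tween-80, 0.5% NaHCO3 in water at pH 6.5. Caliper tumor mass is (a×b²)/2, T/C is taken when controls reach 700–1200 mg, and weights are recorded daily.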

[4] = molecular target: T3, GAR transformylase/AICAR transformylase (Homo sapiens) (UniProt P31939+P22102); assay: Inhibition of GARFTase/AICARFTase in human KB cells expressing RFC/FR-alpha/PCFT assessed as cell growth inhibition measured after 96 hrs in presence of 10 uM thymidine by Cell-Titer Blue fluorescence analysis; type: cell-based
[5] = molecular target: Bifunctional purine biosynthesis protein ATIC (Homo sapiens) (UniProt P31939); assay: Inhibition of AICARFTase in human KB cells expressing RFC/FR-alpha/PCFT assessed as cell growth inhibition measured after 96 hrs in presence of 320 uM AICA by Cell-Titer Blue fluorescence analysis; type: cell-based
[6] = molecular target: T4, Proton-coupled folate transporter (Homo sapiens, UniProt Q96NT5); assay: Inhibition of [3H]MTX uptake at human PCFT expressed in Chinese hamster R2/PCFT4 cells at pH 5.5 measured after 5 mins by Dixon plot analysis; type: cell-based
T4 sequence (Q96NT5 whole entry): T1 sequence (whole entry)

IGROV-1 [7] = assay: Antiproliferative activity against human IGROV1 cells expressing human FR-alpha/PCFT assessed as reduction in cell viability measured after 96 hrs by Cell-Titer Blue fluorescence analysis; type: functional, cell-based; conditions: IGROV-1, 96 h
[8] = molecular target: Folate receptor beta (Homo sapiens) (UniProt P14207); assay: Displacement of [3H]folic acid from human FR-beta receptor expressed in Chinese hamster D4 cells measured after 15 mins relative to folic acid; type: cell-based
IGROV-1 [9] = assay: Antiproliferative activity against human IGROV1 cells expressing human FR-alpha/PCFT assessed as reduction in cell viability measured after 96 hrs in presence of folic acid by Cell-Titer Blue fluorescence analysis; type: functional, cell-based; conditions: IGROV-1, 96 h
[10] = molecular target: T1, Proton-coupled folate transporter (Homo sapiens); assay: Inhibition of [3H]MTX uptake at human PCFT expressed in Chinese hamster R2/PCFT4 cells at 10 uM and pH 5.5 measured after 5 mins; type: cell-based
[11] = Toxicity in standard diet fed SCID mouse xenografted with human IGROV1 cells assessed as body weight loss at 96 and 150 mg/kg, iv administered qd for 4 times post 2 days of tumor implantation measured during compound treatment; type: organism-based; conditions: in vivo, 48 h
[12] = molecular target: T3, GAR transformylase/AICAR transformylase (Homo sapiens); assay: Inhibition of GARFTase/AICARFTase in human KB cells expressing RFC/FR-alpha/PCFT assessed as cell growth inhibition measured after 96 hrs in presence of 60 uM adenosine by Cell-Titer Blue fluorescence analysis; type: cell-based
[13] = molecular target: T2, Trifunctional purine biosynthetic protein adenosine-3; assay: Inhibition of GARFTase in human KB cells expressing RFC/FR-alpha/PCFT assessed as decrease in incorporation of [14C(U)]-glycine into [14C]formyl GAR incubated for 1 hr followed by addition of [14C(U)]-glycine measured after 16 hrs in presence of azaserine; type: cell-based

T3 sequence (P31939 whole entry, looked up, one chain of several): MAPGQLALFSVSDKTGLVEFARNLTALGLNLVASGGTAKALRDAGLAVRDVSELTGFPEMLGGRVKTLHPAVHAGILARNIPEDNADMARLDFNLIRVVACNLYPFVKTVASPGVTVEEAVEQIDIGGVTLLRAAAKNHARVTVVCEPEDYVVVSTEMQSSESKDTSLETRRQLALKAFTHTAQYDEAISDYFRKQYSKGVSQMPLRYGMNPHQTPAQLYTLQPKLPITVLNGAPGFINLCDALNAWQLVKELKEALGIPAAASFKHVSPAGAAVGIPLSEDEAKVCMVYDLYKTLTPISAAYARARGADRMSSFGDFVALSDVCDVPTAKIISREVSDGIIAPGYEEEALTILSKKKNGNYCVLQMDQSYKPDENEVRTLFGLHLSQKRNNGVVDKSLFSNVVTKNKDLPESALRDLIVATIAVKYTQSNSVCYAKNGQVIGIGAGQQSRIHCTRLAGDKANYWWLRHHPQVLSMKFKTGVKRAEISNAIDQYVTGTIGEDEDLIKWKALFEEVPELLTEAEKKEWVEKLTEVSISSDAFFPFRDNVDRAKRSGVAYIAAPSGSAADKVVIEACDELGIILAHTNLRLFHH
Chain of Folate receptor beta (Homo sapiens) (P14207 17-230 limits assumed): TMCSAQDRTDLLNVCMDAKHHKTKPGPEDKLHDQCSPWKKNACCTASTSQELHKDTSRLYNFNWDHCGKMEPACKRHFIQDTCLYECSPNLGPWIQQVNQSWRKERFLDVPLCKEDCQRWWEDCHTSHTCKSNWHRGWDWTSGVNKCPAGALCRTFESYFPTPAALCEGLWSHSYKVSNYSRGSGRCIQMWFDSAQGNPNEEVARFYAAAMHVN
Chain of Bifunctional purine biosynthesis protein ATIC (Homo sapiens) (P31939 whole entry, looked up): as the sequence (P31939 whole entry, looked up, one chain of several) above

Nc1nc2[nH]c(CCNc3ccc(C(=O)N[C@@H](CCC(=O)O)C(=O)O)cc3)cc2c(=O)[nH]1
inhibition [1]: 40 to 60%
Ki [2]: 59 nM
IC50 (KB): 666 nM
T/C (IGROV-1 [3]): 12%
inhibition [4]: Active
inhibition [5]: Active
Ki [6]: 850 nM
IC50 (IGROV-1 [7]): 2.7 nM
inhibition [8]: 60 to 110%
IC50 (IGROV-1 [9]): 872 nM
inhibition [10]: 80 to 90%
Activity [11]: Non-Toxic
inhibition [12]: inactive
IC50 [13]: 2.64 nM

Reference: ChEMBL document CHEMBL4431326, “Tumor Targeting with Novel 6-Substituted Pyrrolo [2,3-d] Pyrimidine Antifolates with Heteroatom Bridge Substitutions via Cellular Uptake by Folate Receptor α and the Proton-Coupled Folate Transporter and Inhibition of de Novo Purine Nucleotide Biosynthesis” (J Med Chem, 2016)
